In ChEMBL document CHEMBL4428081, “Selective AKR1C3 Inhibitors Potentiate Chemotherapeutic Activity in Multiple Acute Myeloid Leukemia (AML) Cell Lines” (ACS Med Chem Lett, 2016):
Activity calls are given as the source filed them.

Legend:
KG-1a = experiment: Cytotoxicity against human KG1a cells expressing AKR1C3 assessed as reduction in cell viability at >25 uM at 72 hrs by MTS assay; assay type: functional, cell-based
[1] = molecular target: T1, Aldo-keto reductase family 1 member C3 (Homo sapiens) (UniProt P42330); experiment: Inhibition of AKR1C3 in human KG1a cells assessed as potentiation of etoposide-induced cytotoxicity by measuring reduction in cell viability at 0.1 uM coincubated with etoposide at 1 uM after 72 hrs by MTS assay; assay type: cell-based
T1 sequence (whole entry): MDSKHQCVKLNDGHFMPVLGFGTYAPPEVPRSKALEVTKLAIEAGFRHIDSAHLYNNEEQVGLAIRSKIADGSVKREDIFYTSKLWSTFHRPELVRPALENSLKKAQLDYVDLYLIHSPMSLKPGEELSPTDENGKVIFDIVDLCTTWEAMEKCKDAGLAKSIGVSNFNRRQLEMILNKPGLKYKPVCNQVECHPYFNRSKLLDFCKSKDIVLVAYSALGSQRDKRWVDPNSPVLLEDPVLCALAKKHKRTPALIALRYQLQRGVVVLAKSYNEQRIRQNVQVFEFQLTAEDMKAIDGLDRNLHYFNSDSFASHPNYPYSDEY
In short: (§1)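 HL-60 or KG1a cells were coincubated with inhibitor and etoposide for 72 h, then cell viability was read. Values are mean ± SD (n = 6). Treatments were compared with control by two-tailed t test.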

[2] = molecular target: T1, Aldo-keto reductase family 1 member C3 (Homo sapiens); experiment: Inhibition of AKR1C3 in human HL60 cells assessed as potentiation of etoposide-induced cytotoxicity by measuring reduction in cell viability pre-treated with 0.1 to 1 uM compound for 24 hrs followed by 1 uM etoposide exposure for additional 72 hrs by MTS assay; assay type: cell-based
HL-60 = experiment: Cytotoxicity against human HL60 cells assessed as reduction in cell viability up to 100 uM at 72 hrs by MTS assay; assay type: functional, cell-based
In short: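 HL-60 human acute promyelocytic leukemia cells exposed to AKR1C3 inhibitor alone, with no chemotherapeutic, over a range up to 100 μM. Lower working range was 0.1–1 μM. Read-out was cell viability relative to untreated control.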

[3] = molecular target: T1, Aldo-keto reductase family 1 member C3 (Homo sapiens); experiment: Inhibition of AKR1C3 in human HL60 cells assessed as potentiation of etoposide-induced cytotoxicity by measuring reduction in cell viability at 0.1 uM coincubated with etoposide at 1 uM after 72 hrs by MTS assay (reference value: 40%); assay type: cell-based; in short: as §1
[4] = molecular target: T1, Aldo-keto reductase family 1 member C3 (Homo sapiens); experiment: Inhibition of AKR1C3 in human HL60 cells assessed as potentiation of etoposide-induced cytotoxicity by measuring reduction in cell viability at 0.1 uM coincubated with etoposide at 0.5 uM after 72 hrs by MTS assay (reference value: 20%); assay type: cell-based; in short: as §1
HOP-62 = experiment: Cytotoxicity against human HOP62 cells at 10 uM after 48 hrs by sulforhodamine B assay; assay type: functional, cell-based
HOP-92 = experiment: Cytotoxicity against human HOP92 cells at 10 uM after 48 hrs by sulforhodamine B assay; assay type: functional, cell-based
SK-MEL-5 = experiment: Cytotoxicity against human SK-MEL-5 cells at 10 uM after 48 hrs by sulforhodamine B assay; assay type: functional, cell-based
OVCAR-8 = experiment: Cytotoxicity against human OVCAR8 cells at 10 uM after 48 hrs by sulforhodamine B assay; assay type: functional, cell-based
LOX IMVI = experiment: Cytotoxicity against human LOXIMVI cells at 10 uM after 48 hrs by sulforhodamine B assay; assay type: functional, cell-based
HCC 2998 = experiment: Cytotoxicity against human HCC2998 cells at 10 uM after 48 hrs by sulforhodamine B assay; assay type: functional, cell-based
PC-3 = experiment: Cytotoxicity against human PC3 cells at 10 uM after 48 hrs by sulforhodamine B assay; assay type: functional, cell-based
K562 = experiment: Cytotoxicity against human K562 cells at 10 uM after 48 hrs by sulforhodamine B assay; assay type: functional, cell-based
SK-MEL-28 = experiment: Cytotoxicity against human SK-MEL-28 cells at 10 uM after 48 hrs by sulforhodamine B assay; assay type: functional, cell-based
NCI-H522 = experiment: Cytotoxicity against human NCI-H522 cells at 10 uM after 48 hrs by sulforhodamine B assay; assay type: functional, cell-based
OVCAR-4 = experiment: Cytotoxicity against human OVCAR4 cells at 10 uM after 48 hrs by sulforhodamine B assay; assay type: functional, cell-based
UACC-62 = experiment: Cytotoxicity against human UACC62 cells at 10 uM after 48 hrs by sulforhodamine B assay; assay type: functional, cell-based
In short: (§2)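 NCI 60 cancer cell line panel screen run at a single concentration of 10 μM.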

RXF 393 = experiment: Cytotoxicity against human RXF393 cells at 10 uM after 48 hrs by sulforhodamine B assay; assay type: functional, cell-based
MDA-MB-231 = experiment: Cytotoxicity against human MDA-MB-231 cells at 10 uM after 48 hrs by sulforhodamine B assay; assay type: functional, cell-based
U-251 = experiment: Cytotoxicity against human U251 cells at 10 uM after 48 hrs by sulforhodamine B assay; assay type: functional, cell-based; in short: as §2
ACHN = experiment: Cytotoxicity against human ACHN cells at 10 uM after 48 hrs by sulforhodamine B assay; assay type: functional, cell-based
HL-60(TB) = experiment: Cytotoxicity against human HL-60(TB) cells at 10 uM after 48 hrs by sulforhodamine B assay; assay type: functional, cell-based
In short: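 Single-concentration (10 μM) test run within the National Cancer Institute 60 cancer cell line screen, with HL-60 as one panel member.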

SF-539 = experiment: Cytotoxicity against human SF539 cells at 10 uM after 48 hrs by sulforhodamine B assay; assay type: functional, cell-based
T47D = experiment: Cytotoxicity against human T47D cells at 10 uM after 48 hrs by sulforhodamine B assay; assay type: functional, cell-based; in short: as §2
SNB-75 = experiment: Cytotoxicity against human SNB75 cells at 10 uM after 48 hrs by sulforhodamine B assay; assay type: functional, cell-based; in short: as §2
SR = experiment: Cytotoxicity against human SR cells at 10 uM after 48 hrs by sulforhodamine B assay; assay type: functional, cell-based; in short: as §2
M14 = experiment: Cytotoxicity against human M14 cells at 10 uM after 48 hrs by sulforhodamine B assay; assay type: functional, cell-based
786-0 = experiment: Cytotoxicity against human 786-0 cells at 10 uM after 48 hrs by sulforhodamine B assay; assay type: functional, cell-based
A549 = experiment: Cytotoxicity against human A549/ATCC cells at 10 uM after 48 hrs by sulforhodamine B assay; assay type: functional, cell-based
NCI-H322M = experiment: Cytotoxicity against human NCI-H322M cells at 10 uM after 48 hrs by sulforhodamine B assay; assay type: functional, cell-based
CCRF-CEM = experiment: Cytotoxicity against human CCRF-CEM cells at 10 uM after 48 hrs by sulforhodamine B assay; assay type: functional, cell-based
HCT-116 = experiment: Cytotoxicity against human HCT116 cells at 10 uM after 48 hrs by sulforhodamine B assay; assay type: functional, cell-based
UO-31 = experiment: Cytotoxicity against human UO31 cells at 10 uM after 48 hrs by sulforhodamine B assay; assay type: functional, cell-based; in short: as §2
RPMI-8226 = experiment: Cytotoxicity against human RPMI8226 cells at 10 uM after 48 hrs by sulforhodamine B assay; assay type: functional, cell-based
NCI-H460 = experiment: Cytotoxicity against human NCI-H460 cells at 10 uM after 48 hrs by sulforhodamine B assay; assay type: functional, cell-based
KM12 = experiment: Cytotoxicity against human KM12 cells at 10 uM after 48 hrs by sulforhodamine B assay; assay type: functional, cell-based
Hs-578T = experiment: Cytotoxicity against human Hs 578T cells at 10 uM after 48 hrs by sulforhodamine B assay; assay type: functional, cell-based
CAKI-1 = experiment: Cytotoxicity against human Caki1 cells at 10 uM after 48 hrs by sulforhodamine B assay; assay type: functional, cell-based
UACC-257 = experiment: Cytotoxicity against human UACC257 cells at 10 uM after 48 hrs by sulforhodamine B assay; assay type: functional, cell-based; in short: as §2
SF-295 = experiment: Cytotoxicity against human SF295 cells at 10 uM after 48 hrs by sulforhodamine B assay; assay type: functional, cell-based
Malme-3M = experiment: Cytotoxicity against human MALME-3M cells at 10 uM after 48 hrs by sulforhodamine B assay; assay type: functional, cell-based
MDA-MB-468 = experiment: Cytotoxicity against human MDA-MB-468 cells at 10 uM after 48 hrs by sulforhodamine B assay; assay type: functional, cell-based
NCI/ADR-RES = experiment: Cytotoxicity against human NCI-ADR-RES cells at 10 uM after 48 hrs by sulforhodamine B assay; assay type: functional, cell-based
A498 = experiment: Cytotoxicity against human A498 cells at 10 uM after 48 hrs by sulforhodamine B assay; assay type: functional, cell-based
SF-268 = experiment: Cytotoxicity against human SF268 cells at 10 uM after 48 hrs by sulforhodamine B assay; assay type: functional, cell-based
SW-620 = experiment: Cytotoxicity against human SW620 cells at 10 uM after 48 hrs by sulforhodamine B assay; assay type: functional, cell-based; in short: as §2
HCT-15 = experiment: Cytotoxicity against human HCT15 cells at 10 uM after 48 hrs by sulforhodamine B assay; assay type: functional, cell-based
TK-10 = experiment: Cytotoxicity against human TK10 cells at 10 uM after 48 hrs by sulforhodamine B assay; assay type: functional, cell-based; in short: as §2
DU-145 = experiment: Cytotoxicity against human DU145 cells at 10 uM after 48 hrs by sulforhodamine B assay; assay type: functional, cell-based
MOLT-4 = experiment: Cytotoxicity against human MOLT4 cells at 10 uM after 48 hrs by sulforhodamine B assay; assay type: functional, cell-based
NCI-H226 = experiment: Cytotoxicity against human NCI-H226 cells at 10 uM after 48 hrs by sulforhodamine B assay; assay type: functional, cell-based
OVCAR-5 = experiment: Cytotoxicity against human OVCAR5 cells at 10 uM after 48 hrs by sulforhodamine B assay; assay type: functional, cell-based
SNB-19 = experiment: Cytotoxicity against human SNB19 cells at 10 uM after 48 hrs by sulforhodamine B assay; assay type: functional, cell-based; in short: as §2
MCF7 = experiment: Cytotoxicity against human MCF7 cells at 10 uM after 48 hrs by sulforhodamine B assay; assay type: functional, cell-based
SN12C = experiment: Cytotoxicity against human SN12C cells at 10 uM after 48 hrs by sulforhodamine B assay; assay type: functional, cell-based
OVCAR-3 = experiment: Cytotoxicity against human OVCAR3 cells at 10 uM after 48 hrs by sulforhodamine B assay; assay type: functional, cell-based
MDA-MB-435 = experiment: Cytotoxicity against human MDA-MB-435 cells at 10 uM after 48 hrs by sulforhodamine B assay; assay type: functional, cell-based
COLO 205 = experiment: Cytotoxicity against human COLO205 cells at 10 uM after 48 hrs by sulforhodamine B assay; assay type: functional, cell-based
IGROV-1 = experiment: Cytotoxicity against human IGROV1 cells at 10 uM after 48 hrs by sulforhodamine B assay; assay type: functional, cell-based
NCI-H23 = experiment: Cytotoxicity against human NCI-H23 cells at 10 uM after 48 hrs by sulforhodamine B assay; assay type: functional, cell-based
SK-MEL-2 = experiment: Cytotoxicity against human SK-MEL-2 cells at 10 uM after 48 hrs by sulforhodamine B assay; assay type: functional, cell-based

Measured: Activity

CC(C)=CCc1cc(/C=C/C(=O)O)ccc1NC(=O)CCc1ccccc1
active: KG-1a
80 to 95%: [2]
42%: [1]
25%: [4]
inactive: HL-60
57%: [3]

CC(C)=CCc1ccc(/C=C/C(=O)O)cc1OC(=O)CCc1ccccc1
active: KG-1a
80%: [3]
inactive: HL-60
80 to 95%: [2]
54%: [1]

CC(C)=CCc1cc(/C=C/C(=O)O)ccc1OC(=O)CCc1ccccc1
active: KG-1a
inactive: HOP-62 | HOP-92 | SK-MEL-5 | OVCAR-8 | LOX IMVI | HCC 2998 | PC-3 | K562 | SK-MEL-28 | NCI-H522 | OVCAR-4 | UACC-62 | RXF 393 | MDA-MB-231 | U-251 | ACHN | HL-60(TB) | SF-539 | T47D | SNB-75 | SR | M14 | HL-60 | 786-0 | A549 | NCI-H322M | CCRF-CEM | HCT-116 | UO-31 | RPMI-8226 | NCI-H460 | KM12 | Hs-578T | CAKI-1 | UACC-257 | SF-295 | Malme-3M | MDA-MB-468 | NCI/ADR-RES | A498 | SF-268 | SW-620 | HCT-15 | TK-10 | DU-145 | MOLT-4 | NCI-H226 | OVCAR-5 | SNB-19 | MCF7 | SN12C | OVCAR-3 | MDA-MB-435 | COLO 205 | IGROV-1 | NCI-H23 | SK-MEL-2
70%: [3]
80 to 95%: [2]
